This note sets out measurements from ChEMBL document CHEMBL1255259, “Phosphorothioate-modified oligodeoxynucleotides inhibit human cytomegalovirus replication by blocking virus entry” (Antimicrob Agents Chemother, 2008).

Activity calls are given as the source filed them. The rule behind the calls is not given here. A value given as a limit tells only on which side of the number the result lay.

The test system of data set [1] is Human betaherpesvirus 5. The experiment in a line: Antimicrobial activity against 0.1 uM compound pretreated Human cytomegalovirus AD169 infected in HELF assessed as reduction in viral titer 37 degC. Type of data set: functional, organism-based. An outline of the steps:
(§1)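 HCMV AD169 (10^4 PFU) incubated with ODN at 0.1 μM at 4 or 37°C for various times; samples then diluted to bring ODN below an antivirally active level; residual infectivity titrated by plaque assay on HELF. Means ± SD of three independent experiments.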

Data set [2] can be described thus: Cytotoxicity against HELF assessed as cell viability after 6 days by MTT assay. Type of data set: cell-based. As to conditions: human, HELF cells. In a few lines:
(§2)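 HELF exposed to rising ODN concentrations (up to 10 μM) for 6 days; viable cells measured by MTT. CC50 taken as concentration that cuts viability to 50%.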
In general terms: Tetrazolium assays rely on reduction of a dye to a coloured formazan, in cell work by metabolically active cells.

Data set [3] in a line: Cytotoxicity against HELF assessed as cell viability by MTT assay after 6 days at <=10 uM. To be noted: human, 144 h. Type of data set: cell-based. An outline of the steps: as §2
The test system of data set [4] is Human betaherpesvirus 5. In words: Antimicrobial activity against Human cytomegalovirus AD169 infected in compound pretreated HELF assessed as inhibition of viral replication measured after 6 days post-infection. Type of data set: functional, organism-based. As to conditions: Human betaherpesvirus 5, AD169, HELF. In a few lines: (§3)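 HELF pretreated with ODN 1 h before infection with HCMV AD169 (MOI 1); ODN kept in medium after 2 h adsorption at 37°C. At 6 days p.i., cells plus supernatants sonicated and titrated by plaque assay on HELF; plaques counted microscopically, expressed as PFU/ml (log10) or % of control. IC50/IC90 by linear regression; duplicate wells, three independent experiments, means ± SD.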

For data set [5], the system named is Human betaherpesvirus 5. In words: Antimicrobial activity against Human cytomegalovirus AD169 infected in 0.1 uM compound pretreated HELF assessed as inhibition of viral replication measured after 6 days post-infection. Type of data set: functional, organism-based. An outline of the steps:
as §3

The subject of data set [6] is Human betaherpesvirus 5. The experiment in a line: Antimicrobial activity against Human cytomegalovirus AD169 infected in 1 uM compound pretreated HELF assessed as inhibition of viral replication measured after 6 days post-infection. Type of data set: functional, organism-based. An outline of the steps:
as §3

Data set [7] has as its system Human betaherpesvirus 5. In words: Antimicrobial activity against 0.1 uM compound pretreated Human cytomegalovirus AD169 infected in HELF assessed as reduction in viral titer at 4 degC. Type of data set: functional, organism-based. An outline of the steps:
as §1

`Cc1cn([C@H]2C[C@H](OP(=O)(O)OC[C@H]3O[C@@H](n4ccc(N)nc4=O)[C@H](O)[C@@H]3OP(=O)(O)OC[C@H]3O[C@@H](n4cnc5c(=O)[nH]c(N)nc54)[C@H](O)[C@@H]3OP(=O)(O)OC[C@H]3O[C@@H](n4cc(C)c(=O)[nH]c4=O)C[C@@H]3OP(=O)(O)OC[C@H]3O[C@@H](n4ccc(N)nc4=O)[C@H](O)[C@@H]3OP(=O)(O)OC[C@H]3O[C@@H](n4cnc5c(=O)[nH]c(N)nc54)[C@H](O)[C@@H]3OP(=O)(O)OC[C@H]3O[C@@H](n4cnc5c(=O)[nH]c(N)nc54)[C@H](O)[C@@H]3OP(O)(=S)OC[C@H]3O[C@@H](n4cnc5c(=O)[nH]c(N)nc54)[C@H](O)[C@@H]3OP(O)(=S)OC[C@H]3O[C@@H](n4cnc5c(=O)[nH]c(N)nc54)[C@H](O)[C@@H]3OP(O)(=S)OC[C@H]3O[C@@H](n4cnc5c(=O)[nH]c(N)nc54)[C@H](O)[C@@H]3OP(O)(=S)OC[C@H]3O[C@@H](n4cnc5c(=O)[nH]c(N)nc54)[C@H](O)[C@@H]3OP(O)(O)=S)[C@@H](COP(=O)(O)O[C@H]3[C@@H](O)[C@H](n4cnc5c(N)ncnc54)O[C@@H]3COP(=O)(O)O[C@H]3[C@@H](O)[C@H](n4cnc5c(=O)[nH]c(N)nc54)O[C@@H]3COP(=O)(O)O[C@H]3[C@@H](O)[C@H](n4ccc(N)nc4=O)O[C@@H]3COP(=O)(O)O[C@H]3[C@@H](O)[C@H](n4cnc5c(N)ncnc54)O[C@@H]3COP(=O)(O)O[C@H]3[C@@H](O)[C@H](n4cnc5c(=O)[nH]c(N)nc54)O[C@@H]3COP(=O)(O)O[C@H]3[C@@H](O)[C@H](n4cnc5c(=O)[nH]c(N)nc54)O[C@@H]3COP(=O)(O)O[C@H]3[C@@H](O)[C@H](n4cnc5c(=O)[nH]c(N)nc54)O[C@@H]3COP(O)(=S)O[C@H]3[C@@H](O)[C@H](n4cnc5c(=O)[nH]c(N)nc54)O[C@@H]3COP(O)(=S)O[C@H]3[C@@H](O)[C@H](n4cnc5c(=O)[nH]c(N)nc54)O[C@@H]3CO)O2)c(=O)[nH]c1=O` (some centres not stated): the inhibition result with Human betaherpesvirus 5 [1] and in the data set on Human betaherpesvirus 5 [7] was “inactive” throughout. Also, the CC50 (in general, the concentration that lowers cell viability or growth by half) at 144 h in data set [2] was more than 10 µM. For the same molecule, the Activity entry in data set [3] is on record as “Non-toxic”. For the same molecule, the IC50 (commonly the concentration needed to halve the response being measured) with Human betaherpesvirus 5 [4] came out at 0.14 µM. Besides, the IC90 (as a rule, the concentration at which the effect reaches the 90% level) with Human betaherpesvirus 5 [4] amounted to 3.6 µM. Besides, the inhibition entry with Human betaherpesvirus 5 [5] and in the data set on Human betaherpesvirus 5 [6] was “Active” throughout.

On to `Cc1cn([C@H]2C[C@H](OP(=O)(O)O)[C@@H](COP(=O)(O)O[C@H]3C[C@H](n4cc(C)c(=O)[nH]c4=O)O[C@@H]3COP(=O)(O)O[C@H]3[C@@H](O)[C@H](n4cnc5c(=O)[nH]c(N)nc54)O[C@@H]3COP(=O)(O)O[C@H]3[C@@H](O)[C@H](n4ccc(N)nc4=O)O[C@@H]3COP(=O)(O)O[C@H]3C[C@H](n4cc(C)c(=O)[nH]c4=O)O[C@@H]3COP(=O)(O)O[C@H]3[C@@H](O)[C@H](n4cnc5c(=O)[nH]c(N)nc54)O[C@@H]3COP(=O)(O)O[C@H]3C[C@H](n4cc(C)c(=O)[nH]c4=O)O[C@@H]3COP(=O)(O)O[C@H]3C[C@H](n4cc(C)c(=O)[nH]c4=O)O[C@@H]3COP(=O)(O)O[C@H]3C[C@H](n4cc(C)c(=O)[nH]c4=O)O[C@@H]3COP(=O)(O)O[C@H]3C[C@H](n4cc(C)c(=O)[nH]c4=O)O[C@@H]3COP(=O)(O)O[C@H]3[C@@H](O)[C@H](n4cnc5c(=O)[nH]c(N)nc54)O[C@@H]3COP(=O)(O)O[C@H]3[C@@H](O)[C@H](n4ccc(N)nc4=O)O[C@@H]3COP(=O)(O)O[C@H]3C[C@H](n4cc(C)c(=O)[nH]c4=O)O[C@@H]3COP(=O)(O)O[C@H]3[C@@H](O)[C@H](n4cnc5c(=O)[nH]c(N)nc54)O[C@@H]3COP(=O)(O)O[C@H]3C[C@H](n4cc(C)c(=O)[nH]c4=O)O[C@@H]3COP(=O)(O)O[C@H]3C[C@H](n4cc(C)c(=O)[nH]c4=O)O[C@@H]3COP(=O)(O)O[C@H]3C[C@H](n4cc(C)c(=O)[nH]c4=O)O[C@@H]3COP(=O)(O)O[C@H]3C[C@H](n4cc(C)c(=O)[nH]c4=O)O[C@@H]3COP(=O)(O)O[C@H]3[C@@H](O)[C@H](n4cnc5c(=O)[nH]c(N)nc54)O[C@@H]3COP(=O)(O)O[C@H]3[C@@H](O)[C@H](n4ccc(N)nc4=O)O[C@@H]3COP(=O)(O)O[C@H]3C[C@H](n4cc(C)c(=O)[nH]c4=O)O[C@@H]3COP(=O)(O)O[C@H]3[C@@H](O)[C@H](n4cnc5c(=O)[nH]c(N)nc54)O[C@@H]3COP(=O)(O)O[C@H]3[C@@H](O)[C@H](n4ccc(N)nc4=O)O[C@@H]3COP(=O)(O)O[C@H]3C[C@H](n4cc(C)c(=O)[nH]c4=O)O[C@@H]3CO)O2)c(=O)[nH]c1=O`, for which the inhibition entry in the data set on Human betaherpesvirus 5 [1] and in the data set on Human betaherpesvirus 5 [7] was “inactive” throughout. Besides, the CC50 at 144 h in data set [2] is more than 10 µM. Further, the Activity entry in data set [3] is “Non-toxic”. Further, the half-inhibitory concentration (IC50) in the data set with Human betaherpesvirus 5 [4] was 3.8 µM. In addition, the IC90 with Human betaherpesvirus 5 [4] is more than 10 µM. Besides, the inhibition entry in the data set on Human betaherpesvirus 5 [5] and in the data set with Human betaherpesvirus 5 [6] was “Active” each time.

On to `Cc1cn([C@H]2C[C@H](OP(O)(=S)OC[C@H]3O[C@@H](n4cc(C)c(=O)[nH]c4=O)C[C@@H]3OP(O)(O)=S)[C@@H](OOP(O)(=S)O[C@H]3[C@@H](O)[C@H](n4ccc(N)nc4=O)O[C@@H]3COP(O)(=S)O[C@H]3[C@@H](O)[C@H](n4cnc5c(=O)[nH]c(N)nc54)O[C@@H]3COP(O)(=S)O[C@H]3[C@@H](O)[C@H](n4cnc5c(N)ncnc54)O[C@@H]3COP(O)(=S)O[C@H]3[C@@H](O)[C@H](n4cnc5c(=O)[nH]c(N)nc54)O[C@@H]3COP(O)(=S)O[C@H]3C[C@H](n4cc(C)c(=O)[nH]c4=O)O[C@@H]3COP(O)(=S)O[C@H]3[C@@H](O)[C@H](n4ccc(N)nc4=O)O[C@@H]3COP(O)(=S)O[C@H]3[C@@H](O)[C@H](n4ccc(N)nc4=O)O[C@@H]3COP(O)(=S)O[C@H]3C[C@H](n4cc(C)c(=O)[nH]c4=O)O[C@@H]3COP(O)(=S)O[C@H]3C[C@H](n4cc(C)c(=O)[nH]c4=O)O[C@@H]3COP(O)(=S)O[C@H]3[C@@H](O)[C@H](n4ccc(N)nc4=O)O[C@@H]3COP(O)(=S)O[C@H]3[C@@H](O)[C@H](n4cnc5c(=O)[nH]c(N)nc54)O[C@@H]3COP(O)(=S)O[C@H]3[C@@H](O)[C@H](n4cnc5c(N)ncnc54)O[C@@H]3COP(O)(=S)O[C@H]3[C@@H](O)[C@H](n4cnc5c(=O)[nH]c(N)nc54)O[C@@H]3COP(O)(=S)O[C@H]3C[C@H](n4cc(C)c(=O)[nH]c4=O)O[C@@H]3COP(O)(=S)O[C@H]3[C@@H](O)[C@H](n4cnc5c(N)ncnc54)O[C@@H]3COP(O)(=S)O[C@H]3[C@@H](O)[C@H](n4ccc(N)nc4=O)O[C@@H]3COP(O)(=S)O[C@H]3[C@@H](O)[C@H](n4ccc(N)nc4=O)O[C@@H]3COP(O)(=S)O[C@H]3C[C@H](n4cc(C)c(=O)[nH]c4=O)O[C@@H]3CO)O2)c(=O)[nH]c1=O` (some centres not stated), for which the inhibition result with Human betaherpesvirus 5 [1] and with Human betaherpesvirus 5 [7] was “inactive” throughout. Further, the CC50 at 144 h in data set [2] was more than 10 µM. Also, the Activity entry in data set [3] is reported as “Non-toxic”. The IC50 in the data set with Human betaherpesvirus 5 [4] worked out at 0.2 µM. Moreover, in the data set with Human betaherpesvirus 5 [4], the IC90 is more than 5 µM. Moreover, the inhibition entry in the data set on Human betaherpesvirus 5 [5] and in the data set on Human betaherpesvirus 5 [6] was “Active” throughout.

Consider `Cc1cn([C@H]2C[C@H](OP(O)(=S)OC[C@H]3O[C@@H](n4ccc(N)nc4=O)[C@H](O)[C@@H]3OP(O)(=S)OC[C@H]3O[C@@H](n4cnc5c(=O)[nH]c(N)nc54)[C@H](O)[C@@H]3OP(O)(=S)OC[C@H]3O[C@@H](n4cc(C)c(=O)[nH]c4=O)C[C@@H]3OP(O)(=S)OC[C@H]3O[C@@H](n4ccc(N)nc4=O)[C@H](O)[C@@H]3OP(O)(=S)OC[C@H]3O[C@@H](n4cnc5c(=O)[nH]c(N)nc54)[C@H](O)[C@@H]3OP(O)(=S)OC[C@H]3O[C@@H](n4cc(C)c(=O)[nH]c4=O)C[C@@H]3OP(O)(=S)OC[C@H]3O[C@@H](n4cc(C)c(=O)[nH]c4=O)C[C@@H]3OP(O)(=S)OC[C@H]3O[C@@H](n4cc(C)c(=O)[nH]c4=O)C[C@@H]3OP(O)(=S)OC[C@H]3O[C@@H](n4cc(C)c(=O)[nH]c4=O)C[C@@H]3OP(O)(=S)OC[C@H]3O[C@@H](n4ccc(N)nc4=O)[C@H](O)[C@@H]3OP(O)(=S)OC[C@H]3O[C@@H](n4cnc5c(=O)[nH]c(N)nc54)[C@H](O)[C@@H]3OP(O)(=S)OC[C@H]3O[C@@H](n4cnc5c(=O)[nH]c(N)nc54)[C@H](O)[C@@H]3OP(O)(=S)OC[C@H]3O[C@@H](n4ccc(N)nc4=O)[C@H](O)[C@@H]3OP(O)(=S)OC[C@H]3O[C@@H](n4cnc5c(=O)[nH]c(N)nc54)[C@H](O)[C@@H]3OP(O)(=S)OC[C@H]3O[C@@H](n4ccc(N)nc4=O)[C@H](O)[C@@H]3OP(O)(=S)OC[C@H]3O[C@@H](n4cnc5c(=O)[nH]c(N)nc54)[C@H](O)[C@@H]3OP(O)(=S)OC[C@H]3O[C@@H](n4ccc(N)nc4=O)[C@H](O)[C@@H]3OP(O)(=S)OC[C@H]3O[C@@H](n4cnc5c(=O)[nH]c(N)nc54)[C@H](O)[C@@H]3OP(O)(=S)OC[C@H]3O[C@@H](n4ccc(N)nc4=O)[C@H](O)[C@@H]3OP(O)(=S)OC[C@H]3O[C@@H](n4ccc(N)nc4=O)[C@H](O)[C@@H]3OP(O)(=S)OC[C@H]3O[C@@H](n4cnc5c(=O)[nH]c(N)nc54)[C@H](O)[C@@H]3OP(O)(O)=S)[C@@H](CO)O2)c(=O)[nH]c1=O` (some centres not stated), for which the inhibition entry with Human betaherpesvirus 5 [1] and in the data set on Human betaherpesvirus 5 [7] was “inactive” each time. Further, the CC50 at 144 h in data set [2] is more than 10 µM. Moreover, in data set [3], the Activity entry was “Non-toxic”. The IC50 with Human betaherpesvirus 5 [4] was 0.1 µM. Moreover, in the data set with Human betaherpesvirus 5 [4], the IC90 was 3.2 µM. Further, the inhibition entry in the data set on Human betaherpesvirus 5 [5] and with Human betaherpesvirus 5 [6] was “Active” each time.
